Reference: ChEMBL document CHEMBL1212828, “Synthesis and biological evaluation of novel pyrazole compounds” (Bioorg Med Chem, 2010)
Calls of active or inactive are those of the source. The calls are words filed in the database; no cut-off is given here.

What was measured:
[1] = test system: Rattus norvegicus; assay: Antiinflammatory activity in Wistar albino rat assessed as inhibition of turpentine oil-induced granuloma at 20 mg/kg, po qd for 7 days post turpentine oil challenge measured on day 8; assay type: functional
Method in brief: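 In ether-anaesthetized male Wistar rats (five per group) a dorsal subcutaneous pouch is formed with 2 mL air, then 0.5 mL turpentine oil is injected. Oral dosing at 20 mg/kg starts 1 h before turpentine and continues 7 days. On day 8 the exudate is drawn by syringe and its volume recorded; % inhibition = (Vcontrol − Vtreated)/Vcontrol × 100.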

[2] = test system: THP-1; assay: Antiinflammatory activity in human THP1 cells assessed as reduction in LPS and IFN-gamma-induced MCP1 level at 500 uM after 24 hrs; assay type: functional, cell-based
Method in brief: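 THP-1 cells in DMEM-F12 with 5% FBS, 24-well plates, pretreated 15 min with compound or DMSO vehicle, then stimulated with LPS 0.5 µg/mL plus IFN-γ 150 U/mL for 24 h. Death read as supernatant LDH (iodonitrotetrazolium formazan, 490 nm, fraction of Triton X-100 lysate); survival by MTT; MCP-1 by ELISA. Concentration effects by randomized block ANOVA; 8–11 independent experiments.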

[3] = test system: THP-1; assay: Neuroprotective activity against LPS and IFN-gamma-stimulated neurotoxin production in human THP1 cell assessed as inhibition of THP1 cell secretion-induced toxicity to human SH-SY5Y cells after 72 hrs by MTT assay; assay type: functional, cell-based; settings: for IC50: THP-1, 72 h
Method in brief: (§1)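 THP-1 cells pretreated 15 min with compound, then stimulated with LPS (0.5 µg/mL) plus IFN-γ (150 U/mL) for 24 h. Cell-free supernatant transferred to SH-SY5Y cells plated 24 h earlier (2 × 10^5 cells/mL). After 72 h, SH-SY5Y viability read by MTT (0.5 mg/mL, 1 h, 37 °C, OD570) or by LDH release (OD490, relative to Triton X-100 lysis). IC50 estimated.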

[4] = test system: THP-1; assay: Neuroprotective activity against LPS and IFN-gamma-stimulated neurotoxin production in human THP1 cells assessed as inhibition of THP1 cell secretion-induced toxicity to human sSH-SY5Y cells after 72 hrs by LDH release assay; assay type: functional, cell-based; method in brief: as §1
[5] = test system: SH-SY5Y; assay: Cytotoxicity against human SH-SY5Y cells assessed as reduction in cell viability at 500 uM after 72 hrs by MTT assay; assay type: functional
Method in brief: (§2)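 SH-SY5Y neuroblastoma cells exposed directly to compound at 5–500 µM; viability determined 72 h later by MTT (0.5 mg/mL final, 1 h at 37 °C, SDS/DMF solubilization overnight, 570 nm), relative to cells in fresh medium only.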

[6] = test system: THP-1; assay: Neuroprotective activity against LPS and IFN-gamma-stimulated neurotoxin production in human THP1 cells assessed as increase in THP1 cell secretion-induced LDH release to human SY-SH5Y cells at 10 to 100 uM after 72 hrs; assay type: functional, cell-based
Method in brief: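 THP-1 cells treated with 10–100 µM compound 15 min before LPS/IFN-γ stimulation for 24 h. Supernatants transferred to SH-SY5Y cells. After 72 h, LDH released into the neuronal medium measured colorimetrically and expressed as a fraction of Triton X-100-lysed wells.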

[7] = test system: SH-SY5Y; assay: Cytotoxicity against human SH-SY5Y cells assessed as reduction in cell viability at 100 uM after 72 hrs by MTT assay; assay type: functional; method in brief: as §2
[8] = test system: SH-SY5Y; assay: Neuroprotective activity against H2O2-induced oxidative stress in human SH-SY5Y cells; assay type: functional, cell-based
Method in brief: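 SH-SY5Y cells seeded at 2 × 10^5/mL in DMEM-F12 with 5% FBS; after 24 h medium replaced by supernatant of THP-1 cells stimulated 24 h with LPS + IFN-γ, or by medium containing 250 µM H2O2, with compound added at transfer. Cell death measured by LDH assay 72 h later; five independent experiments; randomized block ANOVA.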

[9] = test system: Rattus norvegicus; assay: Antiinflammatory activity in Wistar albino rat sub-acute inflammatory model assessed as inhibition of formalin-induced paw edema at 20 mg/kg, po administered 1 hr prior to formalin challenge measured on day 8 relative to control; assay type: functional
Method in brief: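 Male Wistar rats, 180–200 g, five per group, dosed orally 20 mg/kg daily for 7 consecutive days. Formalin (2%, 0.1 mL) injected subplantar into left hind paw under light ether 1 h after dosing, repeated on day 3. Paw volume measured plethysmographically on days 1 and 8; inhibition expressed relative to untreated controls.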

[10] = test system: THP-1; assay: Antiinflammatory activity in human THP1 cells assessed as reduction in LPS and IFN-gamma-induced level at 500 uM after 24 hrs
[11] = test system: SH-SY5Y (Homo sapiens); assay: Neuroprotective activity against LPS and IFN-gamma-induced human THP1 cell supernatant-induced death of human SH-SY5Y cells after 72 hrs by MTT assay; settings: THP-1
[12] = test system: THP-1; assay: Neuroprotective activity against LPS and IFN-gamma-stimulated neurotoxin production in human THP1 cell assessed as inhibition of THP1 cell secretion-induced toxicity to human SY-SH5Y cells after 48 hrs of LPS nd IFN-gamma challenge measured after 72 hrs by MTT assay; assay type: functional, cell-based
Method in brief: (§3)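 THP-1 cells given compound 15 min before LPS (0.5 µg/mL) plus IFN-γ (150 U/mL), then incubated 48 h. Cell-free supernatant moved onto SH-SY5Y cells plated 24 h earlier. Neuronal survival after 72 h by MTT assay or LDH release. 11 independent experiments; IC50 estimated.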

[13] = test system: THP-1; assay: Neuroprotective activity against LPS and IFN-gamma-stimulated neurotoxin production in human THP1 cell assessed as inhibition of THP1 cell secretion-induced toxicity to human SY-SH5Y cells after 48 hrs of LPS nd IFN-gamma challenge measured after 72 hrs by LDH release assay; assay type: functional, cell-based; method in brief: as §3

SMILES	inhibition in vivo at 20 mg/kg [1] [%]	Activity [2]	Activity [3]	IC50 [3] [µM]	Activity [4]	Activity [5] [%]	Activity [6]	Activity [7] [%]	Activity [8]	inhibition in vivo at 20 mg/kg [9] [%]	Activity [10]	Activity [11]	IC50 [12] [µM]	IC50 [13] [µM]
N#Cc1cnn(-c2ccccc2)c1NC(=O)C(=O)Nc1c(C#N)cnn1-c1ccccc1	48	Active	Dose-dependent effect	10	Active	86	Active	23	inactive	44	Active	Active	–	–
CC(NC(=O)C(=O)Nc1c(C#N)cnn1-c1ccccc1)c1ccccc1 (configuration not stated)	51	–	–	6	–	–	–	–	–	38	–	–	14	40
